# Measured values reported in ChEMBL document CHEMBL4715736, “Identification of anticancer agents based on the thieno[2,3-b]pyridine and 1H-pyrazole molecular scaffolds” (2016).
# Test system: SR
# Assay: Growth inhibition of human SR cells assessed as cell growth at 0.01 uM incubated for 48 hrs by sulforhodamine B assay relative to control
# Type: functional
# Settings: read-out: Activity
row,SMILES,growth at 0.01 µM
1,Nc1c(C(=O)Nc2ccccc2)sc2nc3c(cc12)CN(Cc1ccccc1)CC3,98%

# Test system: HOP-92
# Assay: Growth inhibition of human HOP-92 cells assessed as cell growth at 0.01 uM incubated for 48 hrs by sulforhodamine B assay relative to control
# Type: functional
# Settings: read-out: Activity
row,SMILES,growth at 0.01 µM
1,Nc1c(C(=O)Nc2ccccc2)sc2nc3c(cc12)CN(Cc1ccccc1)CC3,92%

# Test system: NCI-H23
# Assay: Growth inhibition of human NCI-H23 cells assessed as cell growth at 0.01 uM incubated for 48 hrs by sulforhodamine B assay relative to control
# Type: functional
# Settings: read-out: Activity
row,SMILES,growth at 0.01 µM
1,Nc1c(C(=O)Nc2ccccc2)sc2nc3c(cc12)CN(Cc1ccccc1)CC3,97%

# Test system: HCT-116
# Assay: Growth inhibition of human HCT-116 cells assessed as cell growth at 0.01 uM incubated for 48 hrs by sulforhodamine B assay relative to control
# Type: functional
# Settings: read-out: Activity
row,SMILES,growth at 0.01 µM
1,Nc1c(C(=O)Nc2ccccc2)sc2nc3c(cc12)CN(Cc1ccccc1)CC3,100%

# Test system: A498
# Assay: Growth inhibition of human A498 cells assessed as cell growth at 0.01 uM incubated for 48 hrs by sulforhodamine B assay relative to control
# Type: functional
# Settings: read-out: Activity
# Method in brief: (§1)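 NCI Developmental Therapeutics Program NCI60 panel. Compounds that were active in the 10 µM one-dose screen went on to dose–response testing. Growth at each concentration is expressed relative to untreated control (100%). GI50 (concentration giving 50% of maximal inhibition of proliferation) and TGI (concentration giving total growth inhibition) were derived from the curves.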
row,SMILES,growth at 0.01 µM
1,Nc1c(C(=O)Nc2ccccc2)sc2nc3c(cc12)CN(Cc1ccccc1)CC3,91%

# Test system: SR
# Assay: Growth inhibition of human SR cells assessed as cell growth at 0.1 uM incubated for 48 hrs by sulforhodamine B assay relative to control
# Type: functional
# Settings: read-out: Activity
row,SMILES,growth at 0.1 µM
1,Nc1c(C(=O)Nc2ccccc2)sc2nc3c(cc12)CN(Cc1ccccc1)CC3,91%

# Test system: OVCAR-5
# Assay: Growth inhibition of human OVCAR-5 cells assessed as cell growth at 0.1 uM incubated for 48 hrs by sulforhodamine B assay relative to control
# Type: functional
# Settings: read-out: Activity
row,SMILES,growth at 0.1 µM
1,Nc1c(C(=O)Nc2ccccc2)sc2nc3c(cc12)CN(Cc1ccccc1)CC3,92%

# Test system: TK-10
# Assay: Growth inhibition of human TK-10 cells assessed as cell growth at 0.1 uM incubated for 48 hrs by sulforhodamine B assay relative to control
# Type: functional
# Settings: read-out: Activity
row,SMILES,growth at 0.1 µM
1,Nc1c(C(=O)Nc2ccccc2)sc2nc3c(cc12)CN(Cc1ccccc1)CC3,96%

# Test system: UO-31
# Assay: Growth inhibition of human UO-31 cells assessed as cell growth at 0.1 uM incubated for 48 hrs by sulforhodamine B assay relative to control
# Type: functional
# Settings: read-out: Activity
row,SMILES,growth at 0.1 µM
1,Nc1c(C(=O)Nc2ccccc2)sc2nc3c(cc12)CN(Cc1ccccc1)CC3,83%

# Test system: A549
# Assay: Growth inhibition of human A549/ATCC cells assessed as cell growth at 1 uM incubated for 48 hrs by sulforhodamine B assay relative to control
# Type: functional
# Settings: read-out: Activity
# Method in brief: as §1
row,SMILES,growth at 1 µM
1,Nc1c(C(=O)Nc2ccccc2)sc2nc3c(cc12)CN(Cc1ccccc1)CC3,88%

# Test system: NCI-H23
# Assay: Growth inhibition of human NCI-H23 cells assessed as cell growth at 1 uM incubated for 48 hrs by sulforhodamine B assay relative to control
# Type: functional
# Settings: read-out: Activity
row,SMILES,growth at 1 µM
1,Nc1c(C(=O)Nc2ccccc2)sc2nc3c(cc12)CN(Cc1ccccc1)CC3,101%

# Test system: NCI-H322M
# Assay: Growth inhibition of human NCI-H322M cells assessed as cell growth at 1 uM incubated for 48 hrs by sulforhodamine B assay relative to control
# Type: functional
# Settings: read-out: Activity
row,SMILES,growth at 1 µM
1,Nc1c(C(=O)Nc2ccccc2)sc2nc3c(cc12)CN(Cc1ccccc1)CC3,91%

# Test system: NCI-H460
# Assay: Growth inhibition of human NCI-H460 cells assessed as cell growth at 1 uM incubated for 48 hrs by sulforhodamine B assay relative to control
# Type: functional
# Settings: read-out: Activity
row,SMILES,growth at 1 µM
1,Nc1c(C(=O)Nc2ccccc2)sc2nc3c(cc12)CN(Cc1ccccc1)CC3,91%

# Test system: 786-0
# Assay: Growth inhibition of human 786-0 cells assessed as cell growth at 1 uM incubated for 48 hrs by sulforhodamine B assay relative to control
# Type: functional
# Settings: read-out: Activity
# Method in brief: as §1
row,SMILES,growth at 1 µM
1,Nc1c(C(=O)Nc2ccccc2)sc2nc3c(cc12)CN(Cc1ccccc1)CC3,106%

# Test system: CAKI-1
# Assay: Growth inhibition of human CAKI-1 cells assessed as cell growth at 1 uM incubated for 48 hrs by sulforhodamine B assay relative to control
# Type: functional
# Settings: read-out: Activity
# Method in brief: as §1
row,SMILES,growth at 1 µM
1,Nc1c(C(=O)Nc2ccccc2)sc2nc3c(cc12)CN(Cc1ccccc1)CC3,87%

# Test system: PC-3
# Assay: Growth inhibition of human PC-3 cells assessed as cell growth at 1 uM incubated for 48 hrs by sulforhodamine B assay relative to control
# Type: functional
# Settings: read-out: Activity
row,SMILES,growth at 1 µM
1,Nc1c(C(=O)Nc2ccccc2)sc2nc3c(cc12)CN(Cc1ccccc1)CC3,89%

# Test system: CCRF-CEM
# Assay: Growth inhibition of human CCRF-CEM cells assessed as cell growth at 100 uM incubated for 48 hrs by sulforhodamine B assay relative to control
# Type: functional
# Settings: read-out: Activity
# Method in brief: as §1
row,SMILES,growth at 100 µM
1,Nc1c(C(=O)Nc2ccccc2)sc2nc3c(cc12)CN(Cc1ccccc1)CC3,36%

# Test system: NCI-H23
# Assay: Growth inhibition of human NCI-H23 cells assessed as cell growth at 100 uM incubated for 48 hrs by sulforhodamine B assay relative to control
# Type: functional
# Settings: read-out: Activity
row,SMILES,growth at 100 µM
1,Nc1c(C(=O)Nc2ccccc2)sc2nc3c(cc12)CN(Cc1ccccc1)CC3,24%

# Test system: NCI-H322M
# Assay: Growth inhibition of human NCI-H322M cells assessed as cell growth at 100 uM incubated for 48 hrs by sulforhodamine B assay relative to control
# Type: functional
# Settings: read-out: Activity
row,SMILES,growth at 100 µM
1,Nc1c(C(=O)Nc2ccccc2)sc2nc3c(cc12)CN(Cc1ccccc1)CC3,59%

# Test system: NCI-H522
# Assay: Growth inhibition of human NCI-H522 cells assessed as cell growth at 100 uM incubated for 48 hrs by sulforhodamine B assay relative to control
# Type: functional
# Settings: read-out: Activity
row,SMILES,growth at 100 µM
1,Nc1c(C(=O)Nc2ccccc2)sc2nc3c(cc12)CN(Cc1ccccc1)CC3,31%

# Test system: HT-29
# Assay: Growth inhibition of human HT-29 cells assessed as cell growth at 100 uM incubated for 48 hrs by sulforhodamine B assay relative to control
# Type: functional
# Settings: read-out: Activity
row,SMILES,growth at 100 µM
1,Nc1c(C(=O)Nc2ccccc2)sc2nc3c(cc12)CN(Cc1ccccc1)CC3,8%

# Test system: SNB-75
# Assay: Growth inhibition of human SNB-75 cells assessed as cell growth at 100 uM incubated for 48 hrs by sulforhodamine B assay relative to control
# Type: functional
# Settings: read-out: Activity
row,SMILES,growth at 100 µM
1,Nc1c(C(=O)Nc2ccccc2)sc2nc3c(cc12)CN(Cc1ccccc1)CC3,-49%

# Test system: UACC-257
# Assay: Growth inhibition of human UACC-257 cells assessed as cell growth at 100 uM incubated for 48 hrs by sulforhodamine B assay relative to control
# Type: functional
# Settings: read-out: Activity
row,SMILES,growth at 100 µM
1,Nc1c(C(=O)Nc2ccccc2)sc2nc3c(cc12)CN(Cc1ccccc1)CC3,44%

# Test system: UACC-62
# Assay: Growth inhibition of human UACC-62 cells assessed as cell growth at 100 uM incubated for 48 hrs by sulforhodamine B assay relative to control
# Type: functional
# Settings: read-out: Activity
row,SMILES,growth at 100 µM
1,Nc1c(C(=O)Nc2ccccc2)sc2nc3c(cc12)CN(Cc1ccccc1)CC3,6%

# Test system: BT-549
# Assay: Growth inhibition of human BT-549 cells assessed as cell growth at 100 uM incubated for 48 hrs by sulforhodamine B assay relative to control
# Type: functional
# Settings: read-out: Activity
row,SMILES,growth at 100 µM
1,Nc1c(C(=O)Nc2ccccc2)sc2nc3c(cc12)CN(Cc1ccccc1)CC3,-2%

# Test system: MDA-MB-468
# Assay: Growth inhibition of human MDA-MB-468 cells assessed as cell growth at 100 uM incubated for 48 hrs by sulforhodamine B assay relative to control
# Type: functional
# Settings: read-out: Activity
row,SMILES,growth at 100 µM
1,Nc1c(C(=O)Nc2ccccc2)sc2nc3c(cc12)CN(Cc1ccccc1)CC3,22%

# Test system: HOP-62
# Assay: Growth inhibition of human HOP-62 cells incubated for 48 hrs by sulforhodamine B assay
# Type: functional
# Settings: not given
# Method in brief: (§2)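 NCI60 panel at the NCI Developmental Therapeutics Program. Only compounds active in the 10 µM screen went to dose-response testing. GI50, the concentration giving 50% of maximal inhibition of proliferation, and TGI, the concentration giving total growth inhibition, were derived from the dose-response curves.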
SMILES,GI50,LC50,TGI
Nc1c(C(=O)Nc2ccccc2)sc2nc3c(cc12)CN(Cc1ccccc1)CC3,4.11 µM,> 100 µM,33.3 µM

# Test system: NCI-H322M
# Assay: Growth inhibition of human NCI-H322M cells incubated for 48 hrs by sulforhodamine B assay
# Type: functional
# Settings: not given
# Method in brief: as §2
SMILES,GI50,TGI
Nc1c(C(=O)Nc2ccccc2)sc2nc3c(cc12)CN(Cc1ccccc1)CC3,> 100 µM,> 100 µM

# Same assay, conditions: read-out: LC50 (the source's name)
row,SMILES,CC50
1,Nc1c(C(=O)Nc2ccccc2)sc2nc3c(cc12)CN(Cc1ccccc1)CC3,> 100 µM

# Test system: KM12
# Assay: Growth inhibition of human KM12 cells incubated for 48 hrs by sulforhodamine B assay
# Type: functional
# Settings: not given
# Method in brief: as §2
SMILES,GI50,LC50,TGI
Nc1c(C(=O)Nc2ccccc2)sc2nc3c(cc12)CN(Cc1ccccc1)CC3,19.1 µM,> 100 µM,> 100 µM

# Test system: SF-295
# Assay: Growth inhibition of human SF-295 cells incubated for 48 hrs by sulforhodamine B assay
# Type: functional
# Settings: not given
# Method in brief: (§3)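 NCI DTP 60-line human tumour panel. Dose-response curves were run only for ligands active in the initial 10 µM screen. GI50 (concentration giving 50% of maximal inhibition of proliferation) and TGI (concentration giving total growth inhibition) were derived from these curves.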
SMILES,GI50,LC50 (concentration killing 50% of cells),TGI
Nc1c(C(=O)Nc2ccccc2)sc2nc3c(cc12)CN(Cc1ccccc1)CC3,5.45 µM,> 100 µM,> 100 µM

# Test system: LOX IMVI
# Assay: Growth inhibition of human LOX IMVI cells incubated for 48 hrs by sulforhodamine B assay
# Type: functional
# Settings: not given
# Method in brief: as §2
SMILES,GI50,LC50,TGI
Nc1c(C(=O)Nc2ccccc2)sc2nc3c(cc12)CN(Cc1ccccc1)CC3,10.5 µM,> 100 µM,> 100 µM

# Test system: UACC-257
# Assay: Growth inhibition of human UACC-257 cells incubated for 48 hrs by sulforhodamine B assay
# Type: functional
# Settings: not given
# Method in brief: as §3
SMILES,GI50,LC50 (concentration killing 50% of cells),TGI
Nc1c(C(=O)Nc2ccccc2)sc2nc3c(cc12)CN(Cc1ccccc1)CC3,52.8 µM,> 100 µM,> 100 µM

# Test system: SN12C
# Assay: Growth inhibition of human SN12C cells incubated for 48 hrs by sulforhodamine B assay
# Type: functional
# Settings: not given
# Method in brief: as §3
SMILES,GI50,TGI
Nc1c(C(=O)Nc2ccccc2)sc2nc3c(cc12)CN(Cc1ccccc1)CC3,65.7 µM,> 100 µM

# Same assay, conditions: read-out: LC50 (the source's name)
row,SMILES,CC50
1,Nc1c(C(=O)Nc2ccccc2)sc2nc3c(cc12)CN(Cc1ccccc1)CC3,> 100 µM

# Test system: MDA-MB-231
# Assay: Growth inhibition of human MDA-MB-231 cells incubated for 48 hrs by sulforhodamine B assay
# Type: functional
# Settings: not given
# Method in brief: as §2
SMILES,GI50,TGI
Nc1c(C(=O)Nc2ccccc2)sc2nc3c(cc12)CN(Cc1ccccc1)CC3,5.81 µM,> 100 µM

# Same assay, conditions: read-out: LC50 (the source's name)
row,SMILES,CC50
1,Nc1c(C(=O)Nc2ccccc2)sc2nc3c(cc12)CN(Cc1ccccc1)CC3,> 100 µM

# Test system: Hs-578T
# Assay: Growth inhibition of human Hs-578T cells incubated for 48 hrs by sulforhodamine B assay
# Type: functional
# Settings: not given
# Method in brief: as §2
SMILES,GI50,TGI
Nc1c(C(=O)Nc2ccccc2)sc2nc3c(cc12)CN(Cc1ccccc1)CC3,2.07 µM,7.55 µM

# Same assay, conditions: read-out: LC50 (the source's name)
row,SMILES,CC50
1,Nc1c(C(=O)Nc2ccccc2)sc2nc3c(cc12)CN(Cc1ccccc1)CC3,> 100 µM
